Active and inactive are the calls of the source.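 Rule for the calls: active = current rise at least 3 SD above the untreated control mean in each of two repeat wells; inactive = the rest.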
molecular target: Potassium voltage-gated channel subfamily KQT member 1 (Homo sapiens) (UniProt P51787); assay: KCNQ1 channel current potentiators, confirmation, orthogonal assay for KCNQ1 potentiator project, IonWorks patch clamp, KCNQ1-CHO cells (AID 493184); settings: automated patch clamp current, at 10 µM; stronger effect = higher value;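 for current potentiation: percent change of the same well's current before compound addition so 0% = no change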
Method in brief: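 Probe or stimulus: depolarizing pulse to +40 mV from -90 mV; Material: CHO cells carrying KCNQ1; Compound: one dose, 10 µM final; Signal: automated voltage clamp, amphotericin B perforated patch; Read-out basis: percent current increase versus pre-compound level; Buffer or medium: pH 7.4 external bath; Replication: duplicates.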

Sequence of Potassium voltage-gated channel subfamily KQT member 1 (Homo sapiens) (P51787 whole entry, looked up): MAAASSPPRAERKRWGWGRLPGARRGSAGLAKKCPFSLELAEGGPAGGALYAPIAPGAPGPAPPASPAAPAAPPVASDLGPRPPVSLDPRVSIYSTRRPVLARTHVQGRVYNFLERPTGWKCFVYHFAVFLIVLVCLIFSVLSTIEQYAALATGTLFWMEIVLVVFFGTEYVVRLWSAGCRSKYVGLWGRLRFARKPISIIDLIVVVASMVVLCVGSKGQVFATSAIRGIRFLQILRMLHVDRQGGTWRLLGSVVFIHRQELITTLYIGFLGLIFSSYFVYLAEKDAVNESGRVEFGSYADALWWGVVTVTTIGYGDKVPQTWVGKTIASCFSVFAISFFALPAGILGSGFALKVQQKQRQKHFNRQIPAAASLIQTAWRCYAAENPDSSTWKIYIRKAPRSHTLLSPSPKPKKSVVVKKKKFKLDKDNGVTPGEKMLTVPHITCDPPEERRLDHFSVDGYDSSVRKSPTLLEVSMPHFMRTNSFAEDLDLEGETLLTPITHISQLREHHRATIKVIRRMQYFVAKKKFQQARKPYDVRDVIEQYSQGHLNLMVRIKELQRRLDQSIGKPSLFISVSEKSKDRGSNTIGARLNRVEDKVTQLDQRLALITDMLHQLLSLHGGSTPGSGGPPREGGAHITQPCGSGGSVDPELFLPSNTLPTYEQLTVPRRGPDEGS

| SMILES | outcome | current potentiation |
| --- | --- | --- |
| CC(C)C1Cc2c(sc3[nH]c(=S)n(Cc4ccccc4)c(=O)c23)CO1 (stereo not given) | inactive |  |
| Cc1ccc(-n2c(=S)[nH]c3c(oc4ccccc43)c2=O)cc1C | inactive |  |
| COC(=O)c1ccc(CSc2ncnc3sc(C)c(C)c23)o1 | inactive |  |
| CN(C)C(=S)NC(=O)c1cccc(Cl)c1 | inactive |  |
| Cc1ccc(Cl)cc1NC(=S)N/N=C/c1cccc2ccccc12 | inactive |  |
| O=C(NC(=S)Nc1ccccc1F)c1ccc(Br)o1 | inactive |  |
| CCOc1ccc(C(=O)NC(=S)N(Cc2ccccc2)Cc2ccccc2)cc1 | inactive |  |
| Cc1ccc(C)c(S(=O)(=O)NCC(=O)N2CCCC2)c1 | inactive |  |
| O=c1[nH]cc(S(=O)(=O)c2ccccc2)[nH]1 | inactive |  |
| COc1cccc(OC)c1OCCOCCN1CCN(C)CC1 | inactive |  |
| O=c1[nH]cc(N=Cc2cc(Cl)cc(Cl)c2O)c(=O)[nH]1 | inactive |  |
| COc1ccccc1OCCc1nnc(N)s1 | inactive |  |
| COc1cccc2sc(NNC(=O)c3nc4ccccc4s3)nc12 | inactive |  |
| CCC1CCCCN1C(=S)NC(=O)c1cccs1 (stereo not given) | inactive |  |
| C=CCn1c(O)c(N=NC(=S)Nc2cccc(OC)c2)c2ccccc21 | inactive |  |
| CCCCn1c(SCC(=O)/C(C#N)=C(\C)N)nc2ccccc2c1=O | inactive |  |
| COc1ccc([N+](=O)[O-])cc1NC(=O)c1cccnc1 | inactive |  |
| O=C(/C=C/c1ccco1)NC(=S)Nc1ccccc1O | inactive |  |
| O=C(NC(=S)N1CCN(c2ccc([N+](=O)[O-])cc2Cl)CC1)c1ccco1 | inactive |  |
| CC(/C=N/n1c(C2CCCCC2)n[nH]c1=S)=C\c1ccccc1 | inactive |  |

| SMILES | outcome | current potentiation |
| --- | --- | --- |
| CCCN(C(=O)c1cn(-c2ccccc2)nc1-c1ccc(OC)cc1)C1CCS(=O)(=O)C1 (stereo not given) | inactive |  |
| CCOC(=O)c1sc(N2N=C(C)C(N=Nc3cccc(C)c3)C2=O)nc1C (stereo not given) | inactive |  |
| CC1CCN(C(=S)NC(=O)c2cccc([N+](=O)[O-])c2)CC1 | inactive |  |
| Cc1[nH]n(-c2cccc3ccccc23)c(=O)c1/C=N/c1sc2c(c1C#N)CCC2 | inactive |  |
| CCc1ccc2nc(N(CCCN(C)C)C(=O)c3ccc(S(=O)(=O)N4CCCc5ccccc54)cc3)sc2c1 | inactive |  |
| CC(NC(=O)c1ccncc1)C(C)(C)C (stereo not given) | inactive |  |
| CCN(c1ccccc1)S(=O)(=O)c1ccc(OC)c(OC)c1 | inactive |  |
| O=C(NC(=S)N(CCc1ccccc1)CCc1ccccc1)c1ccco1 | inactive |  |
| COc1cccc2sc(Nc3nnc(-c4ccccc4Cl)o3)nc12 | inactive |  |
| O=C(NC(=S)Nc1ccccc1N1CCOCC1)c1cccc([N+](=O)[O-])c1 | inactive |  |
| COc1cccc2sc(N(CCCN(C)C)C(=O)c3ccc(S(=O)(=O)N4CCCc5ccccc54)cc3)nc12 | inactive |  |
| CN1CCN(C(=O)/C(=C/c2ccccc2)c2ccccc2)CC1 | inactive |  |
| O=C(/C=C/c1ccccc1Cl)c1ccccc(=O)c1O | inactive |  |
| O=Cc1cc2ccccc2nc1SCCCF | inactive |  |
| O=c1c2cc(Cl)ccc2nc(-c2ccccc2)n1O | inactive |  |
| Cc1ccc(C(C(=O)NC2CCCCC2)N(Cc2cccnc2)C(=O)C2COc3ccccc3O2)o1 (stereo not given) | inactive |  |
| CC(C)n1c(O)c(N=NC(=O)C2COc3ccccc3O2)c2ccccc21 (stereo not given) | inactive |  |
| COc1ccc(/C=C2\SC(=S)N(NS(=O)(=O)c3ccc(C)cc3)C2=O)c(OC)c1 |  | 20.6% (active) |
| CCOC(=O)Cc1csc(NC(=S)NC(=O)c2ccc(F)cc2)n1 | inactive |  |
| CSC(=S)N/N=C/c1ccc(Br)cc1 | inactive |  |

Source: PubChem BioAssay
